From paper PMC11522000 (Nature Microbiology, 2024)
≈ marks a conversion by molar mass, not a printed value. Entries after “also recorded” stand apart in the source; their conditions may differ.

Experiments:
C. parvum = test: Cytopathic effect; assay type: cell-based, Cryptosporidium parvum; conditions: for EC50: read-out: Cp CPE EC50, C. parvum, HCT-8, 48 h
Outline: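 HCT-8 cells were grown at 37 °C, 5% CO2 in RPMI-1640 with 10% heat-inactivated FBS. Oocysts were excysted in 10 mM HCl/HBSS for 10 min at 37 °C, then in 2 mM sodium taurocholate in L-15/UltraCULTURE medium for 5 min. Infected cells were seeded onto pre-spotted compound (10-point, 3-fold dilution; DMSO and reference-inhibitor controls) and incubated 48 h. Cells were then lysed for a viability read-out, and concentration-response curves were fitted.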

CpPI(4)K = molecular target: T1, CpPI(4)K (Cryptosporidium parvum, UniProt Q5CVD3); test: PI; assay type: biochemical, C. parvum; conditions: CpPI(4)K IC50, 3 μM ATP
T1 sequence (Q5CVD3 1-1114): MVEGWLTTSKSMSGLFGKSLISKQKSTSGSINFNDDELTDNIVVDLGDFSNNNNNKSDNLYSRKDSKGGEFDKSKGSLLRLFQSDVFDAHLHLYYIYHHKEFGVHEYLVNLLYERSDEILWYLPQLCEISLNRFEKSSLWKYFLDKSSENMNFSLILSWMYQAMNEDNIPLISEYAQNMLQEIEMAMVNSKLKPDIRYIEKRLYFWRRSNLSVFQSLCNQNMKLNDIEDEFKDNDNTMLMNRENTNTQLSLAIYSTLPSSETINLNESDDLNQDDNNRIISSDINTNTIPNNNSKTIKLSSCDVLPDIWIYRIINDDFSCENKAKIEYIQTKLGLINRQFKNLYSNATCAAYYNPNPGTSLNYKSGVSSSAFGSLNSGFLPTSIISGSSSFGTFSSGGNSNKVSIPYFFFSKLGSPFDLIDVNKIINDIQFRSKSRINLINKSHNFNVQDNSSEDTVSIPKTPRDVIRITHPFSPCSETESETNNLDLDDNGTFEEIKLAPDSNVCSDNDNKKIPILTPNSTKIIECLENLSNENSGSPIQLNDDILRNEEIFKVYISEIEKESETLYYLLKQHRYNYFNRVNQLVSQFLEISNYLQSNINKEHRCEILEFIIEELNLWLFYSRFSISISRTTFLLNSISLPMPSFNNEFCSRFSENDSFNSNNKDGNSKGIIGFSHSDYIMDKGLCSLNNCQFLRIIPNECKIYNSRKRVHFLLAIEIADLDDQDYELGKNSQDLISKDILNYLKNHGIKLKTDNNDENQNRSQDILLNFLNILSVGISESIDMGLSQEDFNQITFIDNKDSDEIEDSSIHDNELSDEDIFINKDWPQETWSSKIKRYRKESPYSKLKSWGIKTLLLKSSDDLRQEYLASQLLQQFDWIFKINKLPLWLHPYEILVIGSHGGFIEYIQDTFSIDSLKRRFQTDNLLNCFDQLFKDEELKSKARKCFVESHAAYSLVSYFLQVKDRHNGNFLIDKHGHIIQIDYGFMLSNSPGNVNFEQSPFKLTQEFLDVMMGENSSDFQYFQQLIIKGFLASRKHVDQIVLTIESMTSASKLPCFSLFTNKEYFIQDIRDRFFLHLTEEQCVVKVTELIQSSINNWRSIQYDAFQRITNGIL
Outline: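 Enzyme was pre-incubated with compound for 5 min at room temperature. The reaction was started with substrate mix at twice final strength (PI, ATP, Tris-HCl pH 7.5, DTT, 0.05% Triton X-100, MnCl2) and run 50 min at room temperature. ADP was measured by ADP-Glo luminescence. IC50s came from in-plate duplicate 10-point 3-fold dilutions, with DMSO and reference-inhibitor controls. The C. parvum enzymes (wild type and mutants) were full-length proteins expressed from baculovirus in Sf21 cells.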

[1] = High-throughput equilibrium solubility; assay type: physicochemical; conditions: thermodynamic from solid
Outline: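 Equilibrium solubility was measured by a miniaturized shake-flask method with HPLC quantification.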

PAMPA = assay type: in vitro ADME
[2] = MDCK Low Efflux permeability; assay type: in vitro ADME; conditions: dog
P-glycoprotein (MDR1) = test: MDCK MDR1 permeability and efflux; assay type: in vitro ADME; conditions: dog
[3] = Liver microsomes metabolic stability; assay type: in vitro ADME; conditions: mouse
Outline: (§1)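 Test compound was incubated with liver microsomes or hepatocytes of each species, and parent depletion was quantified by LC-MS/MS. From this, in vitro half-life and intrinsic clearance were derived, along with predicted metabolic clearance and hepatic extraction ratio.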

[4] = Hepatocytes metabolic stability; assay type: in vitro ADME; conditions: dog
Outline: as §1

CYP3A4 = CYP3A4 (Homo sapiens, UniProt P08684); test: CYP3A4 time-dependent inhibition; assay type: in vitro ADME
CYP3A4, sequence (P08684 whole entry): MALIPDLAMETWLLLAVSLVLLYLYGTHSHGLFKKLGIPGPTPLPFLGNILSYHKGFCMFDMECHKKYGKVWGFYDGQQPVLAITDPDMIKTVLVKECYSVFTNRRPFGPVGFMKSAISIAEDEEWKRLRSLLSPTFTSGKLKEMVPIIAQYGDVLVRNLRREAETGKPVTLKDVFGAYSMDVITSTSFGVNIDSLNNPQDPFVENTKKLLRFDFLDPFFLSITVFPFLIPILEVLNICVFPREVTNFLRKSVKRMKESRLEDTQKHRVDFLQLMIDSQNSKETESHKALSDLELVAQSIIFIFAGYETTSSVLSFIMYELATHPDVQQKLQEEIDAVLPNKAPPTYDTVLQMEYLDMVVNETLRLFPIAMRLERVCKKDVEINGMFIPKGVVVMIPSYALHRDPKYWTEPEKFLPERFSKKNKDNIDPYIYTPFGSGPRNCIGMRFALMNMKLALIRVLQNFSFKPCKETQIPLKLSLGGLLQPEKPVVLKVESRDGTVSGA

hERG potassium channel = hERG potassium channel (Homo sapiens, UniProt Q12809); test: hERG Q-Patch; assay type: cell-based
hERG potassium channel, sequence (Q12809 whole entry): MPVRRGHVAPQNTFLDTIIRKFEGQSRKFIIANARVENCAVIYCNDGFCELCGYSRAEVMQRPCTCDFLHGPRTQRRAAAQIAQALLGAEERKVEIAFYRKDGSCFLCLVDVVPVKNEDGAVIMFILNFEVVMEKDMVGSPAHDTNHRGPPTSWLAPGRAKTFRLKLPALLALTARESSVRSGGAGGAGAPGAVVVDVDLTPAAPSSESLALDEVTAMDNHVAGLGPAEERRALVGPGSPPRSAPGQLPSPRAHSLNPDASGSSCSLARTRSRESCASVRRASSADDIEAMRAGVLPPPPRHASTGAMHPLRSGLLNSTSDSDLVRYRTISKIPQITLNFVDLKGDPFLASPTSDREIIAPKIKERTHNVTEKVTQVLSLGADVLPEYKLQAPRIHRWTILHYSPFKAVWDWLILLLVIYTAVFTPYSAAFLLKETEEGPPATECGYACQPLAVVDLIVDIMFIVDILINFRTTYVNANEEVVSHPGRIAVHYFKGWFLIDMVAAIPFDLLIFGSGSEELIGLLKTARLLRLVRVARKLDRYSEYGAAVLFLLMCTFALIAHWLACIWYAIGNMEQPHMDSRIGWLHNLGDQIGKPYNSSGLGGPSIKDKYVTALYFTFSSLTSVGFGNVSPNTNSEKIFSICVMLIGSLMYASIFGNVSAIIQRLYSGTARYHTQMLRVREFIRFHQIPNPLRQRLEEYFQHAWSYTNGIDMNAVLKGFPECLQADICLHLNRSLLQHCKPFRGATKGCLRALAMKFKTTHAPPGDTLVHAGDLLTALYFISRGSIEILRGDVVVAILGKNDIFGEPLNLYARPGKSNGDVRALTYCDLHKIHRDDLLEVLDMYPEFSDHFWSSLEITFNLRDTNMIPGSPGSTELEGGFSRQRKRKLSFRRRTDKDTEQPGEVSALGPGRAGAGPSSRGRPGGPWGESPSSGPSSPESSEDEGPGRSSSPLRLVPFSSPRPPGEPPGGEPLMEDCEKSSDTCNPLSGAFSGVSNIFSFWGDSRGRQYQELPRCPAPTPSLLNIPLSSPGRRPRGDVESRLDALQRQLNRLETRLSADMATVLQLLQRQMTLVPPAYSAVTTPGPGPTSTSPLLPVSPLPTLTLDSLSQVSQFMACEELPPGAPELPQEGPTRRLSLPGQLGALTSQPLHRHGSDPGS
Outline: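 hERG potassium current was recorded at near-physiological temperature in stably transfected mammalian cells expressing hERG. The test compound was applied as a 4-point dose response spanning 1–30.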

hNav1.5 = hNav1.5 (Homo sapiens, UniProt Q14524); test: Patch clamp Nav1.5 Quattro; assay type: cell-based
hNav1.5, sequence (Q14524 whole entry): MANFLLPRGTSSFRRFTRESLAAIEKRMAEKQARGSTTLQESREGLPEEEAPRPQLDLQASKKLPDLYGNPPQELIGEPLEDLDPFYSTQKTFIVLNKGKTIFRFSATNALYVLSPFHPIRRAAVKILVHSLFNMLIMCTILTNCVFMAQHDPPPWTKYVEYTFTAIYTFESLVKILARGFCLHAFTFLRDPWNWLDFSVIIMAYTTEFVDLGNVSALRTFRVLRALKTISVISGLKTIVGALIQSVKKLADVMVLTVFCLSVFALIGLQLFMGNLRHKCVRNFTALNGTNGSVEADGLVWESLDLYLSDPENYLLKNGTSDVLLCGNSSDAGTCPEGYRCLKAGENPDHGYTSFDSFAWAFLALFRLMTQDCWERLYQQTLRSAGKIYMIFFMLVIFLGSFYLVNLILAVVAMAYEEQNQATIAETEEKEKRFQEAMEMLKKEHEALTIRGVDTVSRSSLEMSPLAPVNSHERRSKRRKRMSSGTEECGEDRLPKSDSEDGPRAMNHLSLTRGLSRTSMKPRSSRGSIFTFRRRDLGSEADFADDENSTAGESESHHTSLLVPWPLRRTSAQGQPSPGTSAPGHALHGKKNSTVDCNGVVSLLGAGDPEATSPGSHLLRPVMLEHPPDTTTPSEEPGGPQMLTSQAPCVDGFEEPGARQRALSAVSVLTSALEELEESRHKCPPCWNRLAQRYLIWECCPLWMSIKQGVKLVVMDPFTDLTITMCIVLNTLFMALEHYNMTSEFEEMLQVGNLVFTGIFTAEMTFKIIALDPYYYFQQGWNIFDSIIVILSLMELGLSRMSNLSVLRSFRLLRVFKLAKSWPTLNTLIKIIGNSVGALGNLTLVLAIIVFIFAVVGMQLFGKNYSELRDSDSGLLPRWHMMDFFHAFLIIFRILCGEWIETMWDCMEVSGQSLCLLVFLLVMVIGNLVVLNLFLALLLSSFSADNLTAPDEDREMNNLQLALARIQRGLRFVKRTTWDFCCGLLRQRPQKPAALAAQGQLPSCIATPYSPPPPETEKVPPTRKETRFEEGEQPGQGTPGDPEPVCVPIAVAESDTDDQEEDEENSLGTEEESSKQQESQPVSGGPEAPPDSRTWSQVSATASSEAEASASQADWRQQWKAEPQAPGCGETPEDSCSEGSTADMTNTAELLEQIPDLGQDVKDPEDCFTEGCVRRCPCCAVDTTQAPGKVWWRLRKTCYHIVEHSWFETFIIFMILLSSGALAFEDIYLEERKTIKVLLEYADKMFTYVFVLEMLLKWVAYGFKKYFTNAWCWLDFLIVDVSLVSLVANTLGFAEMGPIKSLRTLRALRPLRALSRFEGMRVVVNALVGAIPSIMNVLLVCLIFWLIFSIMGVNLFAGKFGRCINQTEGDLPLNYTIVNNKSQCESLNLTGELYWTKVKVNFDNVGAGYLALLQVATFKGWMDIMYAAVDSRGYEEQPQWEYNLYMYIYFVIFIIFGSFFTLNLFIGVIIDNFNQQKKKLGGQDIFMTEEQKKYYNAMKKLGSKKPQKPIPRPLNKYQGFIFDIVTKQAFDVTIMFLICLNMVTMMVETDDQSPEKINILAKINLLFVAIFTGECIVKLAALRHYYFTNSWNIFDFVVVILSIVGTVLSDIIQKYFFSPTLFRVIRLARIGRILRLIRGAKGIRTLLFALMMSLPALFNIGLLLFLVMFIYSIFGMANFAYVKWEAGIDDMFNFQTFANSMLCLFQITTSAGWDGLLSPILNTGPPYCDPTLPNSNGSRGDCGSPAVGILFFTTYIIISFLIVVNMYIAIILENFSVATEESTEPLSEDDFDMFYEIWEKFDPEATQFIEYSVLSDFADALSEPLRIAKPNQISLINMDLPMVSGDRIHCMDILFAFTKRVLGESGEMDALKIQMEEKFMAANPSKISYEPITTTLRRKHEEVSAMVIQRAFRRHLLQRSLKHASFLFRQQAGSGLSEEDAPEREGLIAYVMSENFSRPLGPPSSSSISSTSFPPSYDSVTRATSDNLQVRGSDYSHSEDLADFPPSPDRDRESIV
Outline: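 Each channel was stably expressed in HEK293 cells and tested by patch clamp with a 7-point concentration-response.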

[5] = test system: human peripheral blood lymphocytes; test: In vitro human lymphocyte; assay type: cell-based; conditions: EDI048: near cytotoxic concentrations
Outline: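 Lymphocytes came from pooled blood of two donors. The assay was run under GLP and OECD guidelines, and micronuclei were scored on slides by fluorescence microscopy.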

rat reticulocytes = test: In vivo rat peripheral blood micronucleus assay
Outline: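 Peripheral blood was taken on days 3 and 15, in randomized order, from animals in the 2-week rat toxicology study. Micronucleated reticulocytes were counted by flow cytometry.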

3T3 fibroblast cells = test: In vitro 3T3 NRU phototoxicity test; assay type: cell-based
Outline: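 This followed OECD 432. 3T3 fibroblasts in 96-well plates were exposed to a concentration range of test compound, up to its solubility limit in HBSS, and viability was read by neutral red uptake.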

[6] = Systemic exposure in the mouse efficacy studies; assay type: in vivo

Row | SMILES | EC50 (C. parvum) [µM] | IC50 (CpPI(4)K) [µM] | PAMPA (% calc fraction absorbed) (PAMPA) [%] | Papp A→B [2] [×10⁻⁶ cm/s] | Papp A→B (P-glycoprotein (MDR1); MDCK-MDR1) [×10⁻⁶ cm/s] | efflux ratio (P-glycoprotein (MDR1); MDCK-MDR1) | Microsomal ER [3] [%] | Hepatocytes ER [4] [%] | Time dependent inhibition 3A4 (CYP3A4) | IC50 (hERG potassium channel) [µM] | IC50 (hNav1.5) [µM] | In vitro Human lymphocyte MN induction [5] | In vivo rat reticulocytes MN induction (rat reticulocytes) | Phototoxicity (3T3 fibroblast cells) | Phototoxicity PIF value (3T3 fibroblast cells) | other results
1 | CNC(=O)c1ccc(-c2cnn3ccc(C(=O)N(C)c4ccc(Cl)c(C(=O)OC)c4)cc23)cc1 [EDI048, methyl 2-chloro-5-(N-methyl-3-(4-(methylcarbamoyl)phenyl)pyrazolo[1,5-a]pyridine-5-carboxamido)benzoate] | 0.05 | 0.004 ± 0.002 | 97 | 9.71 | 7.92 | 1.62 | 93 | 83 | Weak positive | 8.3 | > 50 | Positive^d | Negative | Negative | 1.8 | solubility ([1]; FaSSIF, Solubility FaSSIF): 198 µM (≈ 94.4 µg/mL); solubility ([1]; pH 6.8, aqueous buffer, Solubility pH 6.8, pH 6.8): 54 µM (≈ 25.8 µg/mL); Papp B→A (P-glycoprotein (MDR1); MDCK-MDR1, Permeability B–A, MDCK MDR1, basolateral to apical): 12.9 ×10⁻⁶ cm/s; microsomal CLint ([3]; liver microsomes): > 700 µL/min/mg; hepatocyte CLint ([4]; hepatocytes): 28.5 µL/min/1e6 cells; KI (inactivation) (CYP3A4; human): 2.1 µM; systemic exposure ([6]; mouse, oral 1 and 3 mg kg^−1): no detectable EDI048 systemic exposure
2 | CN(C(=O)c1ccn2ncc(-c3ccc(C(N)=O)cc3)c2c1)c1ccc(C#N)cn1 [KDU731, 3–(4-carbamoylphenyl)-N-(5-cyanopyridin-2-yl)-N-methylpyrazolo [1,5-a]pyridine-5-carboxamide, reference compound] | 0.1 | 0.017 ± 0.008 | 34.7 | 12.1 | 1.95 | 7.93 | 48 | 10 | Negative | 23 | > 50 | induce micronuclei; also recorded: Positive | induce micronuclei; also recorded: Positive | Negative | 3.1 | EC90 (C. parvum; Cryptosporidium parvum, HCT-8, read-out: approximate C. parvum CPE assay EC90): ~0.5 µM; solubility ([1]; FaSSIF): 48 µM (≈ 19 µg/mL); solubility ([1]; pH 6.8, aqueous buffer): 19 µM (≈ 7.53 µg/mL); Papp B→A (P-glycoprotein (MDR1); MDCK-MDR1): 15.5 ×10⁻⁶ cm/s; microsomal CLint [3]: 50 µL/min/mg; AUC (time 0 to last timepoint) ([6]; mouse efficacy study, 10 mg kg^−1 oral): 2,982 nM h
